Results published in ChEMBL document CHEMBL1142697, “Beta-lactam screening by specific residues of the OmpF eyelet” (2005).

Key:
[1] = test system: Klebsiella aerogenes; test: Mean lysis diameter was measured against Enterobacter aerogenes EA289 with D121A mutation by standard disk diffusion method on MH agar; assay type: functional
Outline: (§1)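 Porin-deficient, β-lactamase-producing Enterobacter aerogenes EA289 carrying plasmid-borne wild-type OmpF, D113A or D121A. Grown in LB at 37 °C with gentle shaking, with kanamycin (50 µg/mL) or IPTG (1 mM); porin expression checked. Disk diffusion: 3 mL MH broth culture (10^7 bacteria/mL) spread on MH agar, antibiotic disks applied, inhibition diameter (mm) after 24 h at 37 °C. Mean of 3–5 experiments, versus the wild-type OmpF strain.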

[2] = test system: Klebsiella aerogenes; test: Mean lysis diameter of porin deficient Enterobacter aerogenes EA289 by standard disk diffusion method on MH agar; assay type: functional
Outline: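 Porin-deficient, β-lactamase-expressing E. aerogenes EA289 is grown in Luria Bertani broth at 37 °C with gentle shaking. An MH broth culture at 10^7 bacteria/mL is spread on MH agar and antibiotic-loaded disks are applied. The inhibition diameter (mm) around each disk is read after 24 h at 37 °C, averaged over three to five experiments.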

[3] = test system: Klebsiella aerogenes; test: Mean lysis diameter of wild type Enterobacter aerogenes EA289 with OmpF by standard disk diffusion method on MH agar; assay type: functional
Outline: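 EA289 is transformed with a plasmid encoding wild-type OmpF and grown in LB at 37 °C with gentle shaking, with kanamycin (50 µg/mL) or IPTG (1 mM) as needed to keep the plasmid. OmpF expression level is checked. For the disk diffusion test, MH broth culture (10^7 bacteria/mL) is spread on MH agar with antibiotic disks. Zone diameter (mm) is read after 24 h at 37 °C, mean of 3–5 experiments.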

[4] = test system: Klebsiella aerogenes; test: Mean lysis diameter of Enterobacter aerogenes EA289 with D113A mutation by standard disk diffusion method on MH agar; assay type: functional; outline: as §1
[5] = test system: Escherichia coli; test: Bacterial susceptibility induced by D121 mutation in Escherichia coli OmpF; assay type: functional, organism-based; outline: as §1
[6] = test system: Escherichia coli; test: Bacterial susceptibility induced by D113 mutation in Escherichia coli OmpF; assay type: functional, organism-based; outline: as §1

Structure (SMILES) | Lysis diameter [1] | Lysis diameter [2] | Lysis diameter [3] | Lysis diameter [4] | Susceptibility [5] | Susceptibility [6]
CC1(C)S[C@@H]2[C@H](NC(=O)[C@H](N)c3ccccc3)C(=O)N2[C@H]1C(=O)O [AMPICILLIN] | 7 mm | 6 mm | 6 mm | 16 mm |  | 
CO/N=C(\C(=O)N[C@@H]1C(=O)N2C(C(=O)[O-])=C(C[n+]3cccc4c3CCC4)CS[C@H]12)c1csc(N)n1 [CEFPIROME] | 31 mm | 19 mm | 26 mm | 31 mm |  | 
CO/N=C(\C(=O)N[C@@H]1C(=O)N2C(C(=O)[O-])=C(C[N+]3(C)CCCC3)CS[C@H]12)c1csc(N)n1 [CEFEPIME] | 29 mm | 19 mm | 27 mm | 30 mm | +/- | +/-
CC(C)(O/N=C(\C(=O)N[C@@H]1C(=O)N2C(C(=O)[O-])=C(C[n+]3ccccc3)CS[C@H]12)c1csc(N)n1)C(=O)O [CEFTAZIDIME] | 15 mm | 8 mm | 11 mm | 20 mm |  | 
CO/N=C(\C(=O)N[C@@H]1C(=O)N2C(C(=O)O)=C(COC(C)=O)CS[C@H]12)c1csc(N)n1 [CEFOTAXIME] | 18 mm | 15 mm | 17 mm | 23 mm |  | 
CO[C@@]1(NC(=O)Cc2cccs2)C(=O)N2C(C(=O)O)=C(COC(N)=O)CS[C@@H]21 [CEFOXITIN] | 12 mm | 6 mm | 7 mm | 16 mm |  | 
